# High-throughput results as filed in PubChem BioAssay.
# Runt-SMMHC FRET: Runt domain-CBFb-SMMHC interaction inhibition; hit rate 0.74% among 220,000; Cerulean-Runt/Venus-CBFb-SMMHC FRET ratio 530/480, 1 h; inhibition, % at 20 µM; AID 1434;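 active = mean inhibition across duplicate retests at 20 µM reaching about 50%, limit read from the data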;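 also: 0% = DMSO wells and 100% = wells with excess untagged CBFb-SMMHC; inhibitors lower the FRET ratio by blocking Runt binding to CBFb-SMMHC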
# Platelet DG rel: modulates dense granule release in human platelets; human platelet-rich plasma, SFLLRN dense granule ATP release, luminescence; inhibition, %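 (compounds screened at 7.5 µM in platelet-rich plasma)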; hit rate 0.22% among 300,000; AID 1663;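 active = mean replicate score, as percent of positive control, at or above 50; inconclusive = mean below 50 but at least one replicate at or above 50; inactive = mean and every replicate below 50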
# Rce1 inhib: inhibitors of yeast Ras-converting enzyme | AID 2563 | calls only | yeast membranes, quenched prenylated peptide cleavage fluorescence | hit rate 0.27% among 290,000;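 active = fall in fluorescence gain of 50% or more versus controls, with final raw signal at or below 3038400; inconclusive = same 50% fall but final raw signal above 3038400; inactive = fall in fluorescence gain under 50%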;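 also: plate controls were neutral control wells for no effect and wells lacking membranes for full effect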
# Target sequence (Q03530 whole entry, looked up): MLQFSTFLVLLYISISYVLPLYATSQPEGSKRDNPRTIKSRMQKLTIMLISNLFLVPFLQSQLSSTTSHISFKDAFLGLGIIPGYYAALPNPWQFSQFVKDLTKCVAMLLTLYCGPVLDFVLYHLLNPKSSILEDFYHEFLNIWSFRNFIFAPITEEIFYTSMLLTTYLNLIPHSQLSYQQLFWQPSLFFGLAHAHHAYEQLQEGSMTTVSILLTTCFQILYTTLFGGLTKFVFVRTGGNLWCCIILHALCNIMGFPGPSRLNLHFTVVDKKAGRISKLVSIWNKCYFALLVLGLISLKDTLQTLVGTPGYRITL
# Runt-CBFb FRET: inhibitors of human RUNX1 Runt domain binding to CBFb; Q01196+Q13951; Cerulean-Runt/Venus-CBFb FRET ratio 530/480, 1 h; inhibition, % at 20 µM; hit rate 0.46% among 220,000; AID 1496;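 active = inhibition over about 50% at 20 µM in the single-dose screen, limit read from the data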;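 also: 0% = DMSO wells and 100% = excess unlabeled CBFb competitor control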
#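 test system = Cerulean-Runt domain fusion protein, energy donor | probe or stimulus = Venus-CBFb binding partner, 100 nM | incubation = two 1 h room-temperature incubations shielded from light | detection = fluorescence energy transfer, 422 nm excitation, 530/480 nm emission | measure = loss of energy transfer signal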
# RanGTP-Imp inh: inhibitors of RanGTP-importin-beta interaction, primary screen, biochemical, FRET, CFP-Ran, YFP-importin-beta, homogeneous; cell-free CFP-Ran/YFP-importin-beta FRET ratio; inhibition, % (concentration not given with the values); hit rate 1.1% among 300,000; AID 2216;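 active = more than half of the replicate wells show a fall in the fluorescence ratio signal beyond about 16%, limit read from the data, passing the limit was not always enough; inconclusive = exactly half of the replicate wells pass the set limit; inactive = fewer than half of replicates pass the limit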;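 also: 0% = DMSO wells and 100% = Ran loaded with GDP instead of GTP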
# * hit, by the source's call; i = inactive; ? = inconclusive; · = no result shown; + = active, no number. An excerpt weighted towards active compounds, which were near 1.8% of everything screened.
SMILES,Runt-SMMHC FRET,Platelet DG rel,Rce1 inhib,Runt-CBFb FRET,RanGTP-Imp inh
CC1CN(c2nc3ccccn3c(=O)c2/C=C(\C#N)C(=O)N2CCOCC2)CC(C)O1 (stereo not given),-2.4,5.1,i,-2.3,1.1
N=c1c(C(=O)NCCN2CCOCC2)cc2c(=O)n3ccccc3nc2n1CCCN1CCOCC1,·,-0.8,i,·,144.7*
O=c1cc(N2CCN(c3ccccc3Cl)CC2)[nH]c(=O)n1Cc1ccc(F)cc1,-3.3,9.1,i,1.6,7.8
Cc1ccc(OCC(=O)NNC(=O)C2CSC3(C)CCC(=O)N23)cc1 (stereo not given),·,-6.8,i,·,1.4
CN(C)S(=O)(=O)n1cc(/C=C(\NC(=O)c2ccccc2F)C(=O)N2CCCC2)c2ccccc21,·,-4.0,i,·,1.9
COc1ccc(C2C3=C(CC(C)(C)CC3=O)N(CCN3CCOCC3)C3=C2C(=O)CC(C)(C)C3)cc1,81.2*,28.4,i,90.7*,71.5*
CN1CCSc2ccc(C(=O)NCc3cccc(Br)c3)cc21,·,2.8,i,·,-0.5
CCN(CC)c1ccc2cc(C(N)=O)c(=N)oc2c1,92.2*,0.0,i,19.7,150.7*
CCCCN(C)CC(O)Cn1cc(/C=C/C(=O)c2ccc(OCC)cc2)c2ccccc21 (stereo not given),·,8.6,i,·,24.7*
O=C(Nc1ccc(S(=O)(=O)N2CCN(c3ccccc3)CC2)cc1)c1cccs1,-5.6,-3.2,i,1.0,-1.7
COc1ccccc1-n1cc(-c2ccc(Cl)cc2)[nH]c1=O,0.7,104.8*,i,3.7,2.0
CCN(CC)c1ccc(-c2nn3c(-c4cccnc4)nnc3s2)cc1,80.1*,3.6,i,20.7,11.4
CC(C)CNC(=O)Nc1ccc(F)c(Cl)c1,-2.1,-6.5,+,-1.8,3.4
CC(C)CC(=O)Nc1ccnn1C1CCN(C(=O)c2ccc(F)cc2Cl)CC1,·,-4.9,i,·,-1.1
Cn1cnc(S(=O)(=O)N2CCN(c3ccccc3)CC2)c1,·,-1.6,i,·,0.9
Cc1ccc(NC(=O)c2nc(S(=O)(=O)Cc3ccccc3C)ncc2Cl)cc1C,·,20.6,i,·,-0.6
CC(C)CC(C(=O)O)N1C(=O)C2C3CC(C2C1=O)C1C(c2ccccc2)c2sc(=O)[nH]c2SC31 (stereo not given),29.3,-6.0,i,12.9,100.3*
CC(C)c1nn2c(N)c(/C=C3\C=Nc4ccccc43)c(=O)nc2s1,17.2,10.6,i,1.8,?
COCCN(C(=O)CN1CCCc2ccccc21)c1c(N)n(Cc2ccccc2)c(=O)[nH]c1=O,20.2,-2.7,i,-6.6,6.2
CCC(=O)Nc1c(S(=O)(=O)c2ccc(C)cc2)c2nc3ccccc3nc2n1C(C)c1ccccc1 (stereo not given),74.9*,-31.0,i,37.0,4.4
Cc1ccc(NC2CCCN(C(=O)CCC3=NNC(=O)CC3)C2)cc1C (stereo not given),·,1.5,i,·,2.6
O=C(O)CCc1ccc(-c2cccs2)n1CC1CCCO1 (stereo not given),85.5*,-2.9,i,31.5,18.2*
Oc1ccc(N=C/C=C/c2cccc(Br)c2)cc1-c1nc2ccccc2s1,28.8,0.9,i,23.4,37.8*
O=[N+]([O-])c1cc(N=Nc2ccc3ccccc3c2)ccc1O,·,54.5*,i,·,-7.6
COC(=O)C1=CN(CCCN2CCCC2=O)C=C(C(=O)OC)C1c1cccs1,86.8*,-6.4,?,23.7,?
SMILES,Runt-SMMHC FRET,Platelet DG rel,Rce1 inhib,Runt-CBFb FRET,RanGTP-Imp inh
CC1CC(=O)NN=C1c1cccs1 (stereo not given),-1.9,35.7,i,0.9,2.4
CC(=O)N1CCc2c(sc(NC(=O)CCS(=O)(=O)c3ccccc3)c2C(N)=O)C1,·,-9.2,i,·,7.1
CCOC(=O)/C=C1\CN(C(C)c2ccccc2)S(=O)(=O)c2ccccc21 (stereo not given),·,9.6,i,·,6.2
O=C(CSc1n[nH]c(=O)[nH]c1=O)N/N=C/C=C\c1ccccc1,-6.5,-1.3,i,82.7*,-0.1
CCc1ccc(NC(=S)N2CCNC(=O)C2CC(=O)OC)cc1 (stereo not given),4.2,-0.8,i,2.6,2.4
N#C/C(=N\Nc1cccc2ccccc12)c1nnc2n1CCCCC2,63.8,0.5,i,-5.2,-6.4
O=C(NC(=S)Nc1ccc2oc(-c3cccnc3)nc2c1)c1cccc(Cl)c1,-0.4,-1.6,i,0.3,-0.5
CC(=O)NNC(=O)CCn1c2c(c3ccccc31)CCCC2,-5.0,-20.0,i,-2.9,-5.1
Cc1ccc(NS(=O)(=O)c2cc(-c3n[nH]c(=O)c4ccccc34)ccc2C)cc1,-6.9,-1.7,i,-5.6,6.3
CCCn1c(N)c(CC)c(=O)[nH]c1=O,1.3,·,i,-1.2,·
NS(=O)(=O)c1cccnc1Nc1cccc(Cl)c1Cl,-2.2,3.6,i,0.9,0.5
NC(=O)c1cc2cc(Cl)ccc2oc1=O,-7.0,2.0,i,-2.2,-2.1
CCOC(=O)c1nnn2c1nc(N1CCOCC1)c1ccccc12,-1.5,-13.9,+,-1.4,-1.6
O=C(c1cn(-c2ccccc2)nc1-c1cccs1)N1CCN(c2ccccn2)CC1,-0.8,4.2,+,-2.1,0.4
Cc1csc2c(=O)sc(NC(=O)c3ccco3)nc12,59.0*,2.5,i,34.3,1.4
Cc1nc(N2CCN(C(=O)c3cnccn3)CC2)c2c3c(sc2n1)CC(C(C)(C)C)CC3 (stereo not given),·,1.8,i,·,2.0
CCNC(=O)/C(C#N)=C/c1c(N2CC(C)OC(C)C2)nc2ccccn2c1=O (stereo not given),77.2*,-15.8,i,104.1*,-0.1
Cc1cc(=O)oc2cc(NS(=O)(=O)c3ccc(F)cc3)ccc12,66.7*,0.7,i,25.4,3.3
Cc1ccc(C2C(C#N)=C(N)SC(N)=C2C#N)cc1,22.0,·,·,11.3,·
COc1cccc(-c2cn3nc(C)c(C)nc3n2)c1,-5.4,74.1*,i,-3.7,?
Cc1c(C=O)c2ccccn2c1C(=O)c1cccs1,87.1*,1.2,i,60.6*,1.1
Cc1c(-c2cccc(Cl)c2)nc2ccccc2c1C(=O)OC/C(O)=C(\C#N)c1nc2ccccc2[nH]1,53.9*,2.1,i,23.2,-0.1
Fc1ccc(NC(=S)NCc2cccnc2)cc1,-4.7,-3.9,i,0.2,93.3*
O=C(NCc1ccc(F)cc1)C1CC(=O)N(C2CCCCCCC2)C1 (stereo not given),·,-3.2,i,·,0.6
CC(C)(C)C(=O)CSc1nc2c(c(-c3cccs3)c1C#N)CCC2,27.9,-8.2,i,1.1,62.1*
O=C(CSc1nnc(-c2ccncc2)o1)NC1C2CC3CC(C2)CC1C3 (stereo not given),-0.6,-16.1,i,-0.2,2.1
O=C(CNC(=O)c1cccs1)N/N=C/c1cccc(Cl)c1,·,-39.3,i,·,?
Cc1cccn2c(=O)c3cc(C(=O)NCc4ccco4)c(=N)n(C(C)C)c3nc12,59.8*,0.5,i,18.9,154.3*
